Assay results: ChEMBL document CHEMBL4425094, “Novel Benzo[a]quinolizidine Analogs Induce Cancer Cell Death through Paraptosis and Apoptosis” (J Med Chem, 2016)
Activity calls are given as the source filed them. No cut-off for these calls is given here.

Key:
PC-3 [1] = assay: Induction of apoptosis in human PC3 cells assessed as PARP cleavage after 24 hrs by Western blot analysis; type: functional, cell-based
In short: (§1)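 PC3 cells in RPMI 1640 with 10% FBS, treated with compound for timed intervals. DMSO vehicle control. Lysis in RIPA buffer, 40 μg protein per lane on SDS-PAGE, transfer to nitrocellulose. Primary antibodies overnight at 4 °C, HRP-secondary 45 min, ECL detection. GAPDH or β-actin used as loading control.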

PC-3 [2] = assay: Induction of apoptosis in human PC3 cells assessed as viable cells at 0.5 uM after 24 hrs by Annexin V-FITC/propidium iodide based flow cytometric analysis (reference value: 95.4 %); type: functional; settings: PC-3, 24 h, read-out: Activity
In short: (§2)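 PC3 cells exposed to 0.5, 1 or 2 μM for 24 h, then stained with Annexin V-FITC and PI and analyzed by FACSCalibur flow cytometry. Populations assigned as necrotic (Annexin V−/PI+), late apoptotic (double positive), normal (Annexin V−/PI−) and early apoptotic (Annexin V+/PI−). DMSO vehicle control.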

PC-3 [3] = assay: Induction of autophagy in human PC3 cells assessed as increase in p62/SQSTM1 expression after 4 hrs by Western blot analysis; type: functional, cell-based; in short: as §1
PC-3 [4] = assay: Induction of cell cycle arrest in human PC3 cells assessed as accumulation in S phase at 2 uM after 24 hrs by […]propidium iodide based flow cytometric analysis (reference value: 21 to 31.6 %); type: functional
MDA-MB-231 = assay: Cytotoxicity against human MDA-MB-231 cells assessed as cell growth inhibition after 24 hrs by MTT assay; type: functional, cell-based; settings: MDA-MB-231, 24 h
In short: (§3)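 Cells seeded 24 h in RPMI 1640 + 10% FBS. RWPE-1 was kept in K-SFM with bovine pituitary extract and EGF. Cells then exposed to compounds for 24 h at 37 °C, 5% CO2, with DMSO vehicle and docetaxel as positive control. MTT added for 4 h, absorbance read at 570 nm. Triplicate runs, IC50 reported as mean of three experiments.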

PC-3M [5] = assay: Antiproliferation activity against human PC3M-lluc-C6 cells xenografted in athymic Balb/c mouse assessed as decrease in cell viability at 15 mg/kg, ip administered every 2 days for 18 days by Ki-67 staining based microscopic analysis; type: functional, organism-based
In short: (§4)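 Male BALB/c-nu mice, 6 weeks old, each given 5 × 10^6 PC3M-luc-C6 cells subcutaneously in the right anterior flank. At ~0.1 cm3 tumor, groups of n = 5 received 15 mg/kg i.p. every 2 days. Docetaxel 15 mg/kg was the positive control. Tumor tissue stained with H&E or anti-Ki67 (1:500) overnight at 4 °C, HRP/DAB, hematoxylin counterstain, examined by microscopy.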

HeLa = assay: Cytotoxicity against human HeLa cells assessed as cell growth inhibition after 24 hrs by MTT assay; type: functional, cell-based; in short: as §3
PC-3 [6] = assay: Induction of apoptosis in human PC3 cells assessed as necrotic cells at 0.5 uM after 24 hrs by Annexin V-FITC/propidium iodide based flow cytometric analysis (reference value: 1.1 %); type: functional; in short: as §2
PC-3M [7] = assay: Antiproliferation activity against human PC3M-lluc-C6 cells xenografted in athymic Balb/c mouse assessed as decrease in cell viability at 15 mg/kg, ip administered every 2 days for 18 days by H and E staining based microscopic analysis; type: functional, organism-based; in short: as §4
MCF7 = assay: Cytotoxicity against human MCF7 cells assessed as cell growth inhibition after 24 hrs by MTT assay; type: functional, cell-based; settings: MCF7, 24 h; in short: as §3
PC-3 [8] = assay: Induction of cell cycle arrest in human PC3 cells assessed as accumulation in G0/G1 phase at 0.5 uM after 24 hrs by […]propidium iodide based flow cytometric analysis (reference value: 43.5 to 62.5 %); type: functional
PC-3 [9] = assay: Induction of ER stress in human PC3 cells assessed as formation of vacuoles after 8 to 24 hrs […]; type: functional, cell-based
PC-3 [10] = assay: Cytotoxicity in human PC3 cells assessed as reduction in cell viability after 24 hrs in presence of AcT-D by MTT assay; type: functional, cell-based
In short: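 PC3 cells pretreated with 10 μM actinomycin D or 5 μM cycloheximide, then treated with compound for 24 h. Viability by MTT at 570 nm. Vacuolation imaged by phase-contrast microscopy.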

PC-3 [11] = assay: Induction of fusion of autophagosomes with lysosomes in human PC3 cells transfected with mRFP-GFP-LC3 at 1 uM after 8 hrs by fluorescence microscopic analysis; type: functional, cell-based
In short: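 PC3 cells transfected with an mRFP-GFP-LC3 reporter plasmid, then treated 8 h with 1 μM test agent or 0.5 μM rapamycin (autophagy inducer). Imaged by confocal fluorescence microscopy: yellow puncta (overlapping red/green) scored as autophagosomes, red-only puncta as autolysosomes, since GFP is quenched in acidic lysosomes.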

PC-3 [12] = assay: Growth inhibition of human PC3 cells at IC30 in presence of MG139 assessed as combination index by MTT assay; type: functional
In short: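 PC3 cells incubated with increasing concentrations of compound combined with a second agent (bortezomib or partner compound). Viability determined, combination index calculated: CI < 1 synergism, = 1 additive, > 1 antagonism.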

PC-3 [13] = assay: Cytotoxicity against human PC3 cells transfected with LC3-targeting siRNA assessed as reduction in cell viability at 1 uM after 24 hrs by Western blot analysis; type: functional, cell-based
In short: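 PC3 cells plated at 20−30% confluence and transfected 24 h later with 50 nM LC3-targeting or scramble siRNA. After 48 h, cells were exposed to 1 μM compound for a further 24 h. Read-out by Western blot and phase-contrast imaging.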

[14] = Toxicity in athymic Balb/c mouse assessed as induction of mortality at 15 mg/kg, ip administered every 2 days for 18 days; type: organism-based; settings: in vivo
In short: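 Male athymic BALB/c-nu mice, 6 weeks old, bearing subcutaneous PC3M-luc-C6 xenografts (5 × 10^6 cells, right anterior flank) were grouped (n = 5) once tumours reached about 0.1 cm3. They received a 15 mg/kg suspension intraperitoneally every 2 days for 18 days, alongside placebo and docetaxel (15 mg/kg) groups. Body weight and deaths were recorded.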

PC-3 [15] = assay: Induction of apoptosis in human in human PC3 cells assessed as reduction in cell viability in presence of caspase inhibitor by MTT assay
K562 = assay: Cytotoxicity against human K562 cells assessed as cell growth inhibition after 24 hrs by MTT assay; type: functional, cell-based; settings: K562, 24 h; in short: as §3
PC-3 [16] = assay: Induction of autophagy in human PC3 cells assessed as conversion of LC3B1 to LC3B2 after 24 hrs by Western blot analysis; type: functional, cell-based; in short: as §1
PC-3 [17] = assay: Induction of apoptosis in human in human PC3 cells assessed as reduction in cell viability in presence of pan-caspase inhibitor Z-VAD-fmk by MTT assay; type: functional, cell-based
In short: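 PC3 cells pretreated with Z-VAD-fmk (10 μM) or Ac-DEVD-CHO (50 μM) before compound exposure. Viability read by MTT at 570 nm. Significance tested against control by Student's t test.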

For `Cc1cc(C)cc(COc2cc3c(cc2OCc2cc(C)cc(C)c2)[C@@H]2C[C@H](O)C[C@@H](C)N2CC3)c1` (racemic), the Activity (PC-3 [1]) was “Active”, the viability at 0.5 µM (PC-3 [2]) was 95.3% and the Activity (PC-3 [3]) was “inactive”. For the same molecule, the Activity (PC-3 [4]) was 6.38 - 9.05%, the IC50 (MDA-MB-231) was 820 nM and the inhibition (PC-3M [5]) was “Active”. The IC50 (HeLa) was 1650 nM, the Activity (PC-3 [6]) was 1% and the Activity (PC-3M [7]) was “Active”. For the same molecule, the IC50 (MCF7) was 510 nM, the Activity (PC-3 [8]) was 63.8 - 70.2% and the Activity (PC-3 [9]) was “Active”. For the same molecule, the Activity (PC-3 [10]) was “inactive”, the Activity (PC-3 [11]) was “inactive” and the CI (PC-3 [12]) was 0.1 - 0.3. For the same molecule, the Activity (PC-3 [13]) was “inactive”, the Activity [14] was “Non-Toxic” and the Activity (PC-3 [15]) was “inactive”. For the same molecule, the IC50 (K562) was 1440 nM, the Activity (PC-3 [16]) was “Active” and the Activity (PC-3 [17]) was “inactive”.
